Data: ChEMBL document CHEMBL3414491, “Synthesis and antitumor activities evaluation of m-(4-morpholinoquinazolin-2-yl)benzamides in vitro and in vivo” (Eur J Med Chem, 2015)
Activity calls are given as the source filed them. The rule behind the calls is not given here.

Columns and labels:
MCF7 = assay: Antiproliferative activity against human MCF7 cells after 72 hrs by MTT assay; format: functional, cell-based; conditions: MCF7, 72 h
Method in brief: (§1)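 MTT: cells seeded at 1500–4000 per well, grown 24 h, then given serial dilutions (1% DMSO final) for 72 h at 37 °C. MTT was added for 4 h, formazan dissolved in DMSO and absorbance read at 490 nm. Three separate experiments in triplicate; IC50 is the concentration giving 50% cell death versus control.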

[1] = Antiproliferative activity against human HCT116 cells after 72 hrs by MTT assay; format: functional, cell-based; conditions: HCT-116, 72 h; method in brief: as §1
[2] = Antiproliferative activity against human U87MG cells after 72 hrs by MTT assay; format: functional, cell-based, U-87MG ATCC; conditions: U-87 MG; method in brief: as §1
A549 = assay: Antiproliferative activity against human A549 cells after 72 hrs by MTT assay; format: functional, cell-based; conditions: A549, 72 h; method in brief: as §1
[3] = Inhibition of PI3K-mediated PI3K/Akt/mTOR pathway in human HCT116 cells assessed as reduction in Akt Ser473 phosphorylation at 10 uM incubated for 1 hr by Western blot method; format: cell-based; conditions: HCT-116
Method in brief: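 HCT-116 cells were seeded at 5 × 10⁵ per well and grown 16 h at 37 °C, then exposed to 10 µM for 1 h; vehicle control was 0.5% DMSO. Lysates were normalised by BCA, run on 10% SDS-PAGE, transferred to nitrocellulose and probed for AKT and p-Ser473 AKT, with β-actin as loading control. Detection was by chemiluminescence; bands were quantified densitometrically.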

[4] = target: PI3-kinase subunit gamma/Phosphoinositide 3-kinase regulatory subunit 5 (Homo sapiens, UniProt P48736); assay: Inhibition of p110gamma/PIK3R5 (unknown origin) using L-alpha-phosphatidylinositol incubated for 40 mins by ADP depletion detection based luciferase assay; format: protein-complex assay
[5] = target: PI3-kinase p110-delta/p85-alpha (Homo sapiens, UniProt O00329); assay: Inhibition of p110delta/p85alpha (unknown origin) using L-alpha-phosphatidylinositol incubated for 40 mins by ADP depletion detection based luciferase assay; format: protein-complex assay
PI3K p110 beta/p85 alpha = PI3K p110 beta/p85 alpha (Homo sapiens, UniProt P42338); assay: Inhibition of p110beta/p85alpha (unknown origin) using L-alpha-phosphatidylinositol incubated for 40 mins by ADP depletion detection based luciferase assay; format: protein-complex assay
[6] = target: PI3-kinase p110-alpha/p85-alpha (Homo sapiens, UniProt P42336); assay: Inhibition of p110alpha/p85alpha (unknown origin) using L-alpha-phosphatidylinositol incubated for 40 mins by ADP depletion detection based luciferase assay; format: protein-complex assay
Sequence of PI3-kinase p110-alpha/p85-alpha (P27986 whole entry): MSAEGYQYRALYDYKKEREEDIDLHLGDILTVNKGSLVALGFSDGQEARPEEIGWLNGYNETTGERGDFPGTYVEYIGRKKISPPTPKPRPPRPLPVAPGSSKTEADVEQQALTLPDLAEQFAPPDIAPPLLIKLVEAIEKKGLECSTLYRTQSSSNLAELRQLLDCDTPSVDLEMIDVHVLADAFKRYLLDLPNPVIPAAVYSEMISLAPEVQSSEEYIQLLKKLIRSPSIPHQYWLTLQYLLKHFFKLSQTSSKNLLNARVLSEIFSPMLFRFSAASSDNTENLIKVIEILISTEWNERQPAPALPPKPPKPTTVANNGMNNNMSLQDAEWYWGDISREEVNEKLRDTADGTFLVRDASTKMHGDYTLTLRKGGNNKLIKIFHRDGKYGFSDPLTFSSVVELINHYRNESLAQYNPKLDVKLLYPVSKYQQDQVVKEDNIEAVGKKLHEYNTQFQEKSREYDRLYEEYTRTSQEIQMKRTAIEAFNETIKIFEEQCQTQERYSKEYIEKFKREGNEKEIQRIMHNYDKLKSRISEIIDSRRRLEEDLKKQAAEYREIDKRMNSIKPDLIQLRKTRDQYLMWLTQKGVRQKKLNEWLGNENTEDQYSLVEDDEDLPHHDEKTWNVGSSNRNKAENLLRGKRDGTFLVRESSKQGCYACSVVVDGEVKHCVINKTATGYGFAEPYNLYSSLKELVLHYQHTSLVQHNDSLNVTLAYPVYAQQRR
Sequence of PI3-kinase p110-alpha/p85-alpha (P42336 whole entry): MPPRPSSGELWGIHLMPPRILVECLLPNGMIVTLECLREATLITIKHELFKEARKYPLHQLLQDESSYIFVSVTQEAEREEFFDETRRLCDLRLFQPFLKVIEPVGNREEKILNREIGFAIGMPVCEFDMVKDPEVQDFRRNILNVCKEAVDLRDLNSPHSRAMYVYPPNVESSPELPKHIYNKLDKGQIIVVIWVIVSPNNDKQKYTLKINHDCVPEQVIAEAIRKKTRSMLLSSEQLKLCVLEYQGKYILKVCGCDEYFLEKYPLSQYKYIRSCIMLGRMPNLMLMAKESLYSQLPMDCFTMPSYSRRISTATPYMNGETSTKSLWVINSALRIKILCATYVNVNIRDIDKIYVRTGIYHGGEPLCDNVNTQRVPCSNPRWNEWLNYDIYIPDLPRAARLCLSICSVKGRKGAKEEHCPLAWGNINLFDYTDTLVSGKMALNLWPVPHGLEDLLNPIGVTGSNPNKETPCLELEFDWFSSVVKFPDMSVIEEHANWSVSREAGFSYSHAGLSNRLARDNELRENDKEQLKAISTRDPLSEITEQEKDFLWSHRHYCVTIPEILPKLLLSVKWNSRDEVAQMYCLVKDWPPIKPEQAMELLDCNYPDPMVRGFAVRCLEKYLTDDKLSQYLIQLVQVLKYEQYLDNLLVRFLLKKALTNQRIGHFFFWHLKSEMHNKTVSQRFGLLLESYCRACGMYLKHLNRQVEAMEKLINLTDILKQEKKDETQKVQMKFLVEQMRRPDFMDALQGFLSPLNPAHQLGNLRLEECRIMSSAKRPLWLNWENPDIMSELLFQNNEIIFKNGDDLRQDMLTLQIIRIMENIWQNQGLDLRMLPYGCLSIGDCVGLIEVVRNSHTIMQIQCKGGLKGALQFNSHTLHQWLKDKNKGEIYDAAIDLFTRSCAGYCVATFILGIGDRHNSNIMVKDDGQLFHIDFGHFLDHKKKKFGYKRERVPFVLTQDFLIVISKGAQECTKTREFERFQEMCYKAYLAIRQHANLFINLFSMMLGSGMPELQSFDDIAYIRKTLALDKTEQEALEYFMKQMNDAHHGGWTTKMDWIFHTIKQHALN

Sequence of PI3-kinase p110-delta/p85-alpha (P27986 whole entry): as the sequence (P27986 whole entry) above
Sequence of PI3-kinase p110-delta/p85-alpha (O00329 whole entry): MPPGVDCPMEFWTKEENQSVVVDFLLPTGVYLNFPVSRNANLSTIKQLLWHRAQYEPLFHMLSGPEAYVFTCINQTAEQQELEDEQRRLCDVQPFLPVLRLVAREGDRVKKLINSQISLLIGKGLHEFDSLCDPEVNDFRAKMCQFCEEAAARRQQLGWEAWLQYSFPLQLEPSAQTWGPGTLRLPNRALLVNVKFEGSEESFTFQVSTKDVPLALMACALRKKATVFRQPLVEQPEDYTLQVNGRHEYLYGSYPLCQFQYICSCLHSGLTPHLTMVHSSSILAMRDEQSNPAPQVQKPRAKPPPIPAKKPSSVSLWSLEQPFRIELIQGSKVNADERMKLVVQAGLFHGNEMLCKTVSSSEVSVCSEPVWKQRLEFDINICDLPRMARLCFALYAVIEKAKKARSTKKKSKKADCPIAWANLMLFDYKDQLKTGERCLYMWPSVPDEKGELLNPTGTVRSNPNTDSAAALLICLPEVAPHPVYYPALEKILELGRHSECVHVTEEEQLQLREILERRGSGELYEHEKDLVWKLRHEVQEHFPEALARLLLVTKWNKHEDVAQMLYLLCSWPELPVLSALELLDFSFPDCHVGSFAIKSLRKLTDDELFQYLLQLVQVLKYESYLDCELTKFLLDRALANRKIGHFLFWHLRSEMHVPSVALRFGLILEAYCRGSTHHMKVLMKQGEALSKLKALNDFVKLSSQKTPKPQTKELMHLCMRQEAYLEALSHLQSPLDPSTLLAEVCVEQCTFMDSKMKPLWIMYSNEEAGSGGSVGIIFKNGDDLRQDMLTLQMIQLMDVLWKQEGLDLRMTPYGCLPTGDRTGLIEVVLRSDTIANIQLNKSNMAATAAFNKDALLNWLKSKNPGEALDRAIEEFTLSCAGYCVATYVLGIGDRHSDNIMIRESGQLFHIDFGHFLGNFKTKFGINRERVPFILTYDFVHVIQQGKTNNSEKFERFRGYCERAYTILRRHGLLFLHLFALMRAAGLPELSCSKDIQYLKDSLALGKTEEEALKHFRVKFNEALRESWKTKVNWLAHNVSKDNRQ
Sequence of PI3K p110 beta/p85 alpha (P27986 whole entry): as the sequence (P27986 whole entry) above
Sequence of PI3K p110 beta/p85 alpha (P42338 whole entry): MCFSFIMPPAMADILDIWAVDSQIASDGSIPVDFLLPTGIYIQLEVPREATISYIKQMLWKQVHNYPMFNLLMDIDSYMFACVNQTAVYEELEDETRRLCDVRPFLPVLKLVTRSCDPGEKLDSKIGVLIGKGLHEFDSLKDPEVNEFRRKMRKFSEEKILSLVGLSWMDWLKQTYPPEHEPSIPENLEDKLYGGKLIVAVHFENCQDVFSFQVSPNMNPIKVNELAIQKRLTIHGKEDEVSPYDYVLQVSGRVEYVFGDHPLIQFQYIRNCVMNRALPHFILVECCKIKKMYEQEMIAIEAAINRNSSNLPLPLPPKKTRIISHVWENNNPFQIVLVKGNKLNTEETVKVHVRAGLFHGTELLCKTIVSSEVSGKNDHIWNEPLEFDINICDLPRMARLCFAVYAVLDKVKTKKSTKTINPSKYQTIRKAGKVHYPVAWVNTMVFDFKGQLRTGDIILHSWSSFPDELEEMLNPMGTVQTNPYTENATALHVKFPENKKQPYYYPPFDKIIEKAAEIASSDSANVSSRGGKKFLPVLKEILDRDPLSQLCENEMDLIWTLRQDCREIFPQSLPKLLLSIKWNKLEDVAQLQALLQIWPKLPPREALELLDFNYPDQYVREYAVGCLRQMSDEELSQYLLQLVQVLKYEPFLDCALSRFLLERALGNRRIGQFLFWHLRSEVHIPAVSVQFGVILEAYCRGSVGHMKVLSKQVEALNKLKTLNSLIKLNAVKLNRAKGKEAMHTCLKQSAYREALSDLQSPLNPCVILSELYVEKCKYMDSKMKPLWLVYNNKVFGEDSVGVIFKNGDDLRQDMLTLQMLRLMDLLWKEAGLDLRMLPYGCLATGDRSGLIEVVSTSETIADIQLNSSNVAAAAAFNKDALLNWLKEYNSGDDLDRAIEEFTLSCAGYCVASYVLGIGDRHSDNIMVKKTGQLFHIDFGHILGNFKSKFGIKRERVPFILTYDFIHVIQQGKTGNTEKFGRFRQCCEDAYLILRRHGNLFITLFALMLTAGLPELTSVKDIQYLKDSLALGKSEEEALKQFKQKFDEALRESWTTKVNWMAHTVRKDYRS

| IC50 (MCF7) [nM] | IC50 (A549) [nM] | IC50 [4] [nM] | IC50 [5] [nM] | IC50 (PI3K p110 beta/p85 alpha) [nM] | IC50 [6] [nM] | Structure (SMILES) | IC50 [1] [nM] | IC50 [2] [nM] | inhibition [3] |
| --- | --- | --- | --- | --- | --- | --- | --- | --- | --- |
| 7900 |  |  |  |  |  | COc1cc2nc(-c3ccc(OCc4ccccc4)c(C(N)=O)c3)nc(N3CCOCC3)c2cc1OC | 5030 |  |  |
| 5190 |  |  |  |  |  | COCCOc1cc2c(N3CCOCC3)nc(-c3cc(OC)cc(C(N)=O)c3)nc2cc1OC | 890 |  |  |
| 2030 | 4750 |  |  |  |  | COc1cc2nc(-c3cc(C(N)=O)cc(C(F)(F)F)c3)nc(N3CCOCC3)c2cc1OC | 710 | 1190 |  |
| 7520 |  |  |  |  |  | COCCOc1cc2nc(-c3cc(OC)cc(C(N)=O)c3)nc(N3CCOCC3)c2cc1OCCOC | 9040 |  |  |
| 3610 |  |  |  |  |  | COc1cc2nc(-c3ccc(NC(C)=O)cc3)nc(N3CCOCC3)c2cc1OC | 1090 |  |  |
| 1380 | 3210 |  |  |  |  | COc1cc2nc(-c3cnc(N)nc3)nc(N3CCOCC3)c2cc1OC | 420 | 5000 |  |
| 1750 | 9220 |  |  |  |  | COc1cc(C(N)=O)cc(-c2nc(N3CCOCC3)c3cc(OC)c(OC)cc3n2)c1 | 450 | 1010 |  |
| 5660 |  |  |  |  |  | COc1cc(C(N)=O)cc(-c2nc(N3CCOCC3)c3cc(OC)c(OCCN4CCOCC4)cc3n2)c1 | 4720 |  |  |
| 1010 | 9370 |  |  |  |  | COc1cc(C(N)=O)cc(-c2nc(N3CCOCC3)c3cc(OC)c(OCCN4CCCC4)cc3n2)c1 | 810 | 2450 |  |
| 4600 |  |  |  |  |  | COc1cc2nc(-c3ccc(C(N)=O)cc3)nc(N3CCOCC3)c2cc1OC | 1250 |  |  |
| 7420 |  |  |  |  |  | COc1cc2nc(-c3ccc(O)c(C(N)=O)c3)nc(N3CCOCC3)c2cc1OC | 2770 |  |  |
| 10300 |  |  |  |  |  | COc1cc(C(N)=O)cc(-c2nc(N3CCOCC3)c3cc(OC)c(OCc4ccccc4)cc3n2)c1 | 6450 |  |  |
| 1090 | 2280 |  |  |  |  | CS(=O)(=O)N1CCN(Cc2cc3nc(-c4cccc5[nH]ncc45)nc(N4CCOCC4)c3s2)CC1 [PICTILISIB] | 370 | 1240 | Active |
| 2640 | 17200 | 394 | 260 | 454 | 53 | COc1cc2nc(-c3cc(O)cc(C(N)=O)c3)nc(N3CCOCC3)c2cc1OC | 880 | 1840 |  |
| 2140 | 26100 |  |  |  |  | COc1cc2nc(-c3cccc(C(N)=O)c3)nc(N3CCOCC3)c2cc1OC | 900 | 1570 |  |
